Assay results published in the M2OR odorant receptor database.

Key:
Conditions in all cases: stereoisomer not certain
OR1E3 (Homo sapiens) = OR1E3 (Homo sapiens) (UniProt Q8WZA6)
Procedure, shortened: (§1)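 Each receptor–molecule pair is labelled responsive or non-responsive (inactive) according to whether the original authors judged the measured signal statistically different from baseline. The data were taken from the main text and supplementary material of published papers and checked for typos and inconsistencies. Assay methods differed by source, with transient luciferase assays in mammalian cell lines being common.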

OR1F1 (Homo sapiens) = OR1F1 (Homo sapiens) (UniProt O43749)
Chain of OR1F1 (Homo sapiens) (O43749 whole entry): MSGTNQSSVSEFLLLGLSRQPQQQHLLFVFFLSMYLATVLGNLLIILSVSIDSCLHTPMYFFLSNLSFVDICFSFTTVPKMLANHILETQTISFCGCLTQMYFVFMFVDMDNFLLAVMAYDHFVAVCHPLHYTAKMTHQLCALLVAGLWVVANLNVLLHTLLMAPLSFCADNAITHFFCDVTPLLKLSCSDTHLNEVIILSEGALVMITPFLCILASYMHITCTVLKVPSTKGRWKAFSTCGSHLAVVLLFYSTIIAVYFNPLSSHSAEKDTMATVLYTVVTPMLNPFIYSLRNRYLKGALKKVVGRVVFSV
Procedure, shortened: as §1

OR1F12P (Homo sapiens) = OR1F12P (Homo sapiens) (UniProt Q8NHA8)
Chain of OR1F12P (Homo sapiens) (Q8NHA8 whole entry): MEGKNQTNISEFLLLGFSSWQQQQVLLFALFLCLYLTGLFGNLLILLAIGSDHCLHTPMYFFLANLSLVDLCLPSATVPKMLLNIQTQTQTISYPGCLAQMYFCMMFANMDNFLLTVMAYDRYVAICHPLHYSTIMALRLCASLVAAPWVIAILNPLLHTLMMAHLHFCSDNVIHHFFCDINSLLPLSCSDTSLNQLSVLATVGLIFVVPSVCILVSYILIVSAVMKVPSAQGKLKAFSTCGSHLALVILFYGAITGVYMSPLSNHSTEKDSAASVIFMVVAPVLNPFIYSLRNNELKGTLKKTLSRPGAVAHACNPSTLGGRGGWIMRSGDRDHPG
Procedure, shortened: as §1

OR1G1 (Homo sapiens) = target: T1, OR1G1 (Homo sapiens) (UniProt P47890)
T1 sequence (whole entry): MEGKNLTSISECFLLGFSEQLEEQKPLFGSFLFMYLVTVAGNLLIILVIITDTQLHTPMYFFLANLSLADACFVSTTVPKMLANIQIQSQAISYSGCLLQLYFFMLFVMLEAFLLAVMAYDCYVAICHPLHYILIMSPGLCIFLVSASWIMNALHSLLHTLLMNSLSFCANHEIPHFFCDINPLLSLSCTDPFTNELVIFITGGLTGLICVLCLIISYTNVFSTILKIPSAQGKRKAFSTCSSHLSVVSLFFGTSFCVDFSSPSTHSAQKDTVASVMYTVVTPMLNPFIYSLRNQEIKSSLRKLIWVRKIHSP
Procedure, shortened: as §1

OR1I1 (Homo sapiens) = OR1I1 (Homo sapiens) (UniProt O60431)
Chain of OR1I1 (Homo sapiens) (O60431 whole entry): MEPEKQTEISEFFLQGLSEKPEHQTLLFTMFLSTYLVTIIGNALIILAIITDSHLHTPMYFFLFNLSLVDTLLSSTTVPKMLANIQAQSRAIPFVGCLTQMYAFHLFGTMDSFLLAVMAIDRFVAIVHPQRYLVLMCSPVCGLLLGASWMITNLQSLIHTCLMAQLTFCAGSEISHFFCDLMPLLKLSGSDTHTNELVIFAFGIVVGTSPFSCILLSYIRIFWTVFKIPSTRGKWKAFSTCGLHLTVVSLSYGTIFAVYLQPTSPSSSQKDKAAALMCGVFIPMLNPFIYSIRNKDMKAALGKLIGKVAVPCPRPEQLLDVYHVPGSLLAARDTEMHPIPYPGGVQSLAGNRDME
Procedure, shortened: as §1

OR1J1 (Homo sapiens) = OR1J1 (Homo sapiens) (UniProt Q8NGS3)
Chain of OR1J1 (Homo sapiens) (Q8NGS3 whole entry): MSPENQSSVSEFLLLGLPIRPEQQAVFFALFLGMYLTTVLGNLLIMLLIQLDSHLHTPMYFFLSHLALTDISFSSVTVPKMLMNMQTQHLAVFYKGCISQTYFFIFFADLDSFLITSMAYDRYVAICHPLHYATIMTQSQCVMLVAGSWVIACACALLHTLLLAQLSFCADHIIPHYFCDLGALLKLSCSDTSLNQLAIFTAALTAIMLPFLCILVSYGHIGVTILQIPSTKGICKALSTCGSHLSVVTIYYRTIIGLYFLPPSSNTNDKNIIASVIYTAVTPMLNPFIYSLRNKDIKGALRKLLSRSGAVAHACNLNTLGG
Procedure, shortened: as §1

OR1K1 (Homo sapiens) = OR1K1 (Homo sapiens) (UniProt Q8NGR3)
Chain of OR1K1 (Homo sapiens) (Q8NGR3 whole entry): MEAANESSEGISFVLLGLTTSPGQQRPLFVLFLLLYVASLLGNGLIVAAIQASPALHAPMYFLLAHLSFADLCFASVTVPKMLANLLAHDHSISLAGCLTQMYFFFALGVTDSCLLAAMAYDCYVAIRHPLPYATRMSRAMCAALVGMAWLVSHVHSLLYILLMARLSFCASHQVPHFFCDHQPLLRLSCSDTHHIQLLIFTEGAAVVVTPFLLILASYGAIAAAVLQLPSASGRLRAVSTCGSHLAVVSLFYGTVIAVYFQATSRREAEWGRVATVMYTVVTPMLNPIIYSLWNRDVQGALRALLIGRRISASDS
Procedure, shortened: as §1

OR1L1 (Homo sapiens) = OR1L1 (Homo sapiens) (UniProt Q8NH94)
Chain of OR1L1 (Homo sapiens) (Q8NH94 whole entry): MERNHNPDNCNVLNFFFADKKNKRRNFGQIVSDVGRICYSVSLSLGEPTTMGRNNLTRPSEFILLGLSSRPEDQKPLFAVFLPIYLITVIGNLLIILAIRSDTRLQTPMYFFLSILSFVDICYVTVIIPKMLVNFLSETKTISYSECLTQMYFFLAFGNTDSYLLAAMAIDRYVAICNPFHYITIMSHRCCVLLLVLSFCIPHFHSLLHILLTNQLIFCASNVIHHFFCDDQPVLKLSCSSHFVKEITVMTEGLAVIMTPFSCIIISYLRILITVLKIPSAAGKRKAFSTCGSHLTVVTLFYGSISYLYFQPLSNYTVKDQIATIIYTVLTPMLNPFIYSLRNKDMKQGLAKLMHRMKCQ
Procedure, shortened: as §1

OR1L3 (Homo sapiens) = target: T2, OR1L3 (Homo sapiens) (UniProt Q8NH93)
T2 sequence (whole entry): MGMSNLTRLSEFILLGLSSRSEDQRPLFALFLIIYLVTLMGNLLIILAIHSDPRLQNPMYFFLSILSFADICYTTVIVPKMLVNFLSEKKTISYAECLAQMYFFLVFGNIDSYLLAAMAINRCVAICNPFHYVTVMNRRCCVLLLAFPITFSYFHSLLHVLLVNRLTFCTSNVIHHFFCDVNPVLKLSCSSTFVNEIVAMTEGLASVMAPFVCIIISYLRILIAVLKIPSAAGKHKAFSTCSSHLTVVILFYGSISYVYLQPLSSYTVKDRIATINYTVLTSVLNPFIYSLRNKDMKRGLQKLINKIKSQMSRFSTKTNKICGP
Procedure, shortened: as §1

OR1L4 (Homo sapiens) = OR1L4 (Homo sapiens) (UniProt Q8NGR5)
Chain of OR1L4 (Homo sapiens) (Q8NGR5 whole entry): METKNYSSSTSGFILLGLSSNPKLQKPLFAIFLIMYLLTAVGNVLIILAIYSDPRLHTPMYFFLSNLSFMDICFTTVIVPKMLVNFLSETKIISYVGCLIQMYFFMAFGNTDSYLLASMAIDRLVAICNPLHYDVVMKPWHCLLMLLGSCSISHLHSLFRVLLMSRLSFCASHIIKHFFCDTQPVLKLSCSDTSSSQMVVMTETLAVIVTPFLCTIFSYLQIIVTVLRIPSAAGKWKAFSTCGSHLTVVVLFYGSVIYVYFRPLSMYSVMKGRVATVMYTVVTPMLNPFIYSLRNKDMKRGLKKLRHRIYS
Procedure, shortened: as §1

OR1L6 (Homo sapiens) = OR1L6 (Homo sapiens) (UniProt Q8NGR2)
Chain of OR1L6 (Homo sapiens) (Q8NGR2 whole entry): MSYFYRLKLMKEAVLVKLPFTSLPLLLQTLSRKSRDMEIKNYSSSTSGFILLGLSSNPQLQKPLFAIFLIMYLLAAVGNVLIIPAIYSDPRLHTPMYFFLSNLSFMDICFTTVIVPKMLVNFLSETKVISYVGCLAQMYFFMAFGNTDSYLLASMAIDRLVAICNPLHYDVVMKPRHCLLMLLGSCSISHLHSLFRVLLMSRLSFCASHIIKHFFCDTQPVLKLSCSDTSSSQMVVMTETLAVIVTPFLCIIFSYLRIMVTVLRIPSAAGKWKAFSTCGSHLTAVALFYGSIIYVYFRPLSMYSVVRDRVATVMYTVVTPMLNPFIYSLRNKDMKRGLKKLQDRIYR
Procedure, shortened: as §1

OR1L8 (Homo sapiens) = OR1L8 (Homo sapiens) (UniProt Q8NGR8)
Chain of OR1L8 (Homo sapiens) (Q8NGR8 whole entry): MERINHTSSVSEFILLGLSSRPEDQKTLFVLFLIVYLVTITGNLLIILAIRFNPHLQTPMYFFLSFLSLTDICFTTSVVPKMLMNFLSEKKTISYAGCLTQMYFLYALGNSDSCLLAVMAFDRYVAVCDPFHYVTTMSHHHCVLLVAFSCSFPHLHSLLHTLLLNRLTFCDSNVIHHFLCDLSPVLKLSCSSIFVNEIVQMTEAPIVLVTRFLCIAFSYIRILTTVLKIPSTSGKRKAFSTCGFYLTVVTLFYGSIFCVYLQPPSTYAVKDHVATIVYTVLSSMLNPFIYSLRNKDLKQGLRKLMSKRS
Procedure, shortened: as §1

OR1M1 (Homo sapiens) = OR1M1 (Homo sapiens) (UniProt Q8NGA1)
Chain of OR1M1 (Homo sapiens) (Q8NGA1 whole entry): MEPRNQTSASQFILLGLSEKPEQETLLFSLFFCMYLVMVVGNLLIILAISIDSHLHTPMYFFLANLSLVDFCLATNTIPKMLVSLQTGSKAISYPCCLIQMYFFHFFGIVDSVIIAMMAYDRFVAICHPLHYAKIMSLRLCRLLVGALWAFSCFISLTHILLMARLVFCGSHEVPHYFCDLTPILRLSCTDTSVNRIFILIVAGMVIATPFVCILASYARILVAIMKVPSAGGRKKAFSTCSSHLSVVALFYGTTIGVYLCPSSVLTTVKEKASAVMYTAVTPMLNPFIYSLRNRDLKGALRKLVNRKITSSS
Procedure, shortened: as §1

OR1F1 = test system: OR1F1
Chain of OR1F1 (as listed by the source): as the sequence (O43749 whole entry) above, with F75S counted along it
Procedure, shortened: as §1

OR1J2 (Homo sapiens) = OR1J2 (Homo sapiens) (UniProt Q8NGS2)
Chain of OR1J2 (Homo sapiens) (Q8NGS2 whole entry): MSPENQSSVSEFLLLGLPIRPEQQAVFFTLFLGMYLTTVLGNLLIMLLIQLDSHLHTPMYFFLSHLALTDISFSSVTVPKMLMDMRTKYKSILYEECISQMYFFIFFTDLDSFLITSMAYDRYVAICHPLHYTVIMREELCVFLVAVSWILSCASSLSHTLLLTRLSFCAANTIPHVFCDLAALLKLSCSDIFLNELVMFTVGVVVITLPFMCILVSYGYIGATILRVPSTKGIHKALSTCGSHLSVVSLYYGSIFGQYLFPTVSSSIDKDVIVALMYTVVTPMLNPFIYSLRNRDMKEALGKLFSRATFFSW
Procedure, shortened: as §1

OR1J4 (Homo sapiens) = OR1J4 (Homo sapiens) (UniProt Q8NGS1)
Chain of OR1J4 (Homo sapiens) (Q8NGS1 whole entry): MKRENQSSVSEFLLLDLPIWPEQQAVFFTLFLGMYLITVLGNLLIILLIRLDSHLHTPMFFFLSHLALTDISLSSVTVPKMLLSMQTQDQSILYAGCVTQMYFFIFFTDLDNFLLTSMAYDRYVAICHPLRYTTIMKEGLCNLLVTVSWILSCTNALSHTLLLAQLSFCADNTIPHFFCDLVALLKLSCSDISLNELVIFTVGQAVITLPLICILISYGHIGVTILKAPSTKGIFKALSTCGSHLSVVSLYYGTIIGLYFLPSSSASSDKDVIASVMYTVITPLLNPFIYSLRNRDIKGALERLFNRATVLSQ
Procedure, shortened: as §1

OR1L1 = test system: OR1L1
Chain of OR1L1 (as listed by the source): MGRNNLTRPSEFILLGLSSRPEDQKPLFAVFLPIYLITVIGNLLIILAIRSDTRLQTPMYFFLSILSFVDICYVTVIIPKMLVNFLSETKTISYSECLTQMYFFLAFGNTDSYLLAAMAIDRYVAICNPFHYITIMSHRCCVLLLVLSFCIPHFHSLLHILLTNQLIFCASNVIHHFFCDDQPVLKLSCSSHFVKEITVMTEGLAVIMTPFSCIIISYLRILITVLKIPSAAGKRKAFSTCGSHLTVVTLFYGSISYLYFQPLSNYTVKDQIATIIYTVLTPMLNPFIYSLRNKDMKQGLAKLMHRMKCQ
Procedure, shortened: as §1

OR1L4 = test system: OR1L4
Chain of OR1L4 (as listed by the source): as the sequence (Q8NGR5 whole entry) above, with G234R counted along it
Procedure, shortened: as §1

OR1L6 = test system: OR1L6
Procedure, shortened: as §1

OR1L8 T27P R211P = test system: OR1L8 T27P R211P
Procedure, shortened: as §1
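Further: active if original authors judged signal statistically different from baseline.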

Chain of OR1E3 (Homo sapiens) (Q8WZA6 whole entry): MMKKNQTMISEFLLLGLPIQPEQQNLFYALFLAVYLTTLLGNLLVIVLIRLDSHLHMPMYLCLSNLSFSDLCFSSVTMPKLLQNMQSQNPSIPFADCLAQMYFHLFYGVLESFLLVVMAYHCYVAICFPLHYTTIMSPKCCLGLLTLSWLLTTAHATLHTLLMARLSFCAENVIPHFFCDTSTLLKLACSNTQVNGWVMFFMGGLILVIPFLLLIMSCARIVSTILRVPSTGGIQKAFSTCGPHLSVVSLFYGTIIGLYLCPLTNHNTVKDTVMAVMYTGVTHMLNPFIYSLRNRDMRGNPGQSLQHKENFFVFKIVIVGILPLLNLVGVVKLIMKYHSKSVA

In the case of Cc1c([N+](=O)[O-])c(C)c([N+](=O)[O-])c(C(C)(C)C)c1[N+](=O)[O-], the “odorant receptor agonist call” value (OR1E3 (Homo sapiens)) was “inactive”, the “odorant receptor agonist call” value (OR1F1 (Homo sapiens)) was “inactive” and the “odorant receptor agonist call” value (OR1F12P (Homo sapiens)) was “inactive”. For the same molecule, the “odorant receptor agonist call” value (OR1G1 (Homo sapiens)) was “inactive”, the “odorant receptor agonist call” value (OR1I1 (Homo sapiens)) was “inactive” and the “odorant receptor agonist call” value (OR1J1 (Homo sapiens)) was “inactive”. The “odorant receptor agonist call” value (OR1K1 (Homo sapiens)) was “inactive”, the “odorant receptor agonist call” value (OR1L1 (Homo sapiens)) was “inactive” and the “odorant receptor agonist call” value (OR1L3 (Homo sapiens)) was “inactive”. The “odorant receptor agonist call” value (OR1L4 (Homo sapiens)) was “inactive”, the “odorant receptor agonist call” value (OR1L6 (Homo sapiens)) was “inactive” and the “odorant receptor agonist call” value (OR1L8 (Homo sapiens)) was “inactive”. The “odorant receptor agonist call” value (OR1M1 (Homo sapiens)) was “inactive”.
For C=CCOC(=O)Cc1ccccc1, the “odorant receptor agonist call” value (OR1F1 (Homo sapiens)) was “inactive”, the “odorant receptor agonist call” value (OR1F12P (Homo sapiens)) was “inactive” and the “odorant receptor agonist call” value (OR1F1) was “inactive”. The “odorant receptor agonist call” value (OR1G1 (Homo sapiens)) was “inactive”, the “odorant receptor agonist call” value (OR1I1 (Homo sapiens)) was “inactive” and the “odorant receptor agonist call” value (OR1J1 (Homo sapiens)) was “inactive”. For the same molecule, the “odorant receptor agonist call” value (OR1J2 (Homo sapiens)) was “inactive”, the “odorant receptor agonist call” value (OR1J4 (Homo sapiens)) was “inactive” and the “odorant receptor agonist call” value (OR1K1 (Homo sapiens)) was “inactive”. The “odorant receptor agonist call” value (OR1L1) was “inactive”, the “odorant receptor agonist call” value (OR1L3 (Homo sapiens)) was “inactive” and the “odorant receptor agonist call” value (OR1L4 (Homo sapiens)) was “inactive”. For the same molecule, the “odorant receptor agonist call” value (OR1L4) was “inactive”, the “odorant receptor agonist call” value (OR1L6) was “inactive” and the “odorant receptor agonist call” value (OR1L8 (Homo sapiens)) was “inactive”. For the same molecule, the “odorant receptor agonist call” value (OR1L8 T27P R211P) was “inactive” and the “odorant receptor agonist call” value (OR1M1 (Homo sapiens)) was “inactive”.
For O=Cc1ccccc1, the “odorant receptor agonist call” value (OR1G1 (Homo sapiens)) was “active” and the “odorant receptor agonist call” value (OR1L3 (Homo sapiens)) was “inactive”.
With O=CC=Cc1ccccc1 the “odorant receptor agonist call” value (OR1L3 (Homo sapiens)) was “inactive”.
With c1ccncc1 the “odorant receptor agonist call” value (OR1G1 (Homo sapiens)) was “active”.
COc1ccc(C=O)cc1 was tested, and the “odorant receptor agonist call” value (OR1G1 (Homo sapiens)) was “inactive”.
For C=CCc1ccc(OC)cc1, the “odorant receptor agonist call” value (OR1G1 (Homo sapiens)) was “inactive” and the “odorant receptor agonist call” value (OR1L3 (Homo sapiens)) was “inactive”.
In the case of C=CCc1ccc2c(c1)OCO2, the “odorant receptor agonist call” value (OR1G1 (Homo sapiens)) was “active”.
CC(C=O)Cc1ccc2c(c1)OCO2 (stereo not given) was tested, and the “odorant receptor agonist call” value (OR1G1 (Homo sapiens)) was “inactive”.
With CC(=O)CCc1ccc2c(c1)OCO2 the “odorant receptor agonist call” value (OR1G1 (Homo sapiens)) was “active”.
